We go through 15 compounds from ChEMBL document CHEMBL3872225, “Synthesis, binding assays, cytotoxic activity and docking studies of benzimidazole and benzothiophene derivatives with selective affinity for the CB2 cannabinoid receptor” (Eur J Med Chem, 2016).

In series [1] the target is Cannabinoid receptor 1 (Homo sapiens, UniProt P21554). Kind of series: Displacement of [3H]CP-55940 from human recombinant CB1 receptor expressed in HEK293 cell membranes incubated for 1.5 hrs. In short, it runs like this:
(§1)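 Membranes from HEK-293 cells overexpressing human CB1 or CB2 incubated with increasing compound concentrations and 0.5 nM [3H]CP-55,940 at 30 °C for 1.5 h. […] Selectivity index is Ki CB1/Ki CB2.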

In series [2] the target is Cannabinoid receptor 1 (CB1) (Homo sapiens, UniProt P21554). Briefly: Displacement of [3H]CP-55940 from human recombinant CB1 receptor expressed in HEK293 cell membranes at 1 uM incubated for 1.5 hrs relative to control. The following applies: probe [3H]CP-55940. Put shortly: (§2)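 Single-point screen on HEK-293 membranes overexpressing human CB1 or CB2. […] Compounds displacing more than 50% at 1 μM went on to full curves.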
Cannabinoid receptor 1 (CB1), sequence (P21554 whole entry): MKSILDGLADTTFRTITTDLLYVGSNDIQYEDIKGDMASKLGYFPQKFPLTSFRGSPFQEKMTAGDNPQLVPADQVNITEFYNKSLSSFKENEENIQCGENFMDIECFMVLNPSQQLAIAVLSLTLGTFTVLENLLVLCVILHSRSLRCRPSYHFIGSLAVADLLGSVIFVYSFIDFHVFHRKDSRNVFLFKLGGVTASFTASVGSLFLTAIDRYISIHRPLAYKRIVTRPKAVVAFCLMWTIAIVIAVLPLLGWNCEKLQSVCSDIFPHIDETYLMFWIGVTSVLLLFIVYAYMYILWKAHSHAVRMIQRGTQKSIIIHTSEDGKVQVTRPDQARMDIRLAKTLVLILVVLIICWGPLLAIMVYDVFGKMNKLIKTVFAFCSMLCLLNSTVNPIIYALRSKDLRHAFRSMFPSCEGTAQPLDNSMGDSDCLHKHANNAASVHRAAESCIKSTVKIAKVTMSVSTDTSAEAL
On the technique in general: Loss of bound radioactivity is the signal in a displacement assay; it reports binding, not function.

The target in series [3] is T1, Cannabinoid receptor 2 (Homo sapiens, UniProt P34972). Briefly: Displacement of [3H]CP-55940 from human recombinant CB2 receptor expressed in HEK293 cell membranes at 1 uM incubated for 1.5 hrs relative to control. Put shortly:
as §2

Series [4] deals with T1, Cannabinoid receptor 2. Briefly: Displacement of [3H]CP-55940 from human recombinant CB2 receptor expressed in HEK293 cell membranes incubated for 1.5 hrs. Put shortly:
as §1

For series [5], the species on record is Homo sapiens. Kind of series: Selectivity index, ratio of Ki for displacement of [3H]CP-55940 from human recombinant CB1 receptor to Ki for displacement of [3H]CP-55940 from human recombinant CB2 receptor. Put shortly:
as §1

Series [6] can be described thus: Cytotoxicity against human HeLa cells assessed as reduction in cell viability measured after 72 hrs by MTT assay. The series is classed as functional, cell-based. Put shortly:
(§3)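 Cells kept in RPMI 1640 with 5% FBS, penicillin/streptomycin, 37 °C, 5% CO2. Seeded at 10,000 cells/well, then exposed to compounds at 0.001–10 μM in 5% FBS-RPMI for 72 h at 37 °C. MTT added for 4 h, formazan dissolved overnight in 10% SDS/0.1 mM HCl, absorbance read at 570 nm. […] Etoposide as positive control.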
For orientation: Tetrazolium dyes change colour on reduction, which living cells bring about.

Series [7] is described as follows: Cytotoxicity against resistant human HCT116 cells assessed as reduction in cell viability measured after 72 hrs by MTT assay. Type of series: functional, cell-based. The following applies: HCT-116, 72 h. Put shortly: as §3
Series [8] is described as follows: Cytotoxicity against African green monkey Vero cells assessed as reduction in cell viability measured after 72 hrs by MTT assay. Type of series: toxicity, cell-based. As to conditions: Chlorocebus sabaeus (African green monkey). Put shortly:
as §3

Series [9] in a line: Cytotoxicity against human HL60 cells assessed as reduction in cell viability measured after 72 hrs by MTT assay. The following applies: HL-60, 72 h. Type of series: functional, cell-based. In short, it runs like this: as §3
The nature of series [10]: Cytotoxicity against human H1975-1 cells assessed as reduction in cell viability measured after 72 hrs by MTT assay. Type of series: functional, cell-based. Put shortly:
as §3

Structures are written as SMILES.

T1 sequence (P34972 whole entry): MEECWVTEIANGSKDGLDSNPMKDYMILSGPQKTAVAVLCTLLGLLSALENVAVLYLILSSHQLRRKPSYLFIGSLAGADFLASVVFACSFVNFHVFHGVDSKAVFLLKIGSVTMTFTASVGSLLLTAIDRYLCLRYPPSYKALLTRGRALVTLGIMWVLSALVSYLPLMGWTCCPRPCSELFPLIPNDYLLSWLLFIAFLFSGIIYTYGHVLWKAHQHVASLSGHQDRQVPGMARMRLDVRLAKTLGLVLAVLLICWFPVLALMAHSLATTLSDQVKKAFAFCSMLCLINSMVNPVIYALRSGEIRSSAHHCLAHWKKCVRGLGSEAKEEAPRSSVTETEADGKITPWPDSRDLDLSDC
Cannabinoid receptor 1, sequence (P21554 whole entry): as the sequence (P21554 whole entry) above

The term IC50 denotes the concentration that gives 50% inhibition. Broadly, the Ki is a dissociation constant, usually derived from enzyme kinetics or from competition with a known ligand. By inhibition is commonly meant the share of the control response that was lost under treatment. For the compound `COc1ccc(C(=O)c2c(-c3ccc(OC)cc3)sc3ccccc23)cc1`, the half-inhibitory concentration (IC50) is 1100 nM in series [1]; 400 nM in series [4]; > 10000 nM in series [6]; > 10000 nM in series [7]; 76 nM in [9]; > 10000 nM in [10]. Besides, the Ki in [1] came out at 700 nM; in series [4] it was 100 nM. In series [2], the inhibition at 1.5 h, 1 µM was > 50%. Besides, in series [3], the inhibition is > 50%. Besides, the Ratio Ki in series [5] worked out at 7. Further, the IC50 at 72 h in [8] was > 10000 nM.

For the compound `CCCCc1nc2ccccc2n1C(=O)c1ccc(OC)cc1`, the half-inhibitory concentration (IC50) in series [1] is > 10000 nM; in [4], 6300 nM; in [6], > 10000 nM; in series [7], > 10000 nM; in series [9] it was 61 nM; in series [10], > 10000 nM. Further, the figures for the Ki in series [1] and in series [4] were > 10000 nM and 1600 nM, respectively. In [2], the inhibition at 1.5 h, 1 µM is > 50%. Also, the inhibition in [3] is > 50%. Further, the Ratio Ki in [5] was > 6.25. Besides, the IC50 at 72 h in series [8] was 170 nM.

`CC(C)Cc1nc2ccccc2n1C(=O)c1cccc2ccccc12`: the concentration for half-maximal inhibition (IC50) was > 10000 nM in series [1]; 500 nM in [4]; > 10000 nM in series [6]; 2170 nM in series [7]; 94 nM in series [9]; > 10000 nM in series [10]. The Ki is > 10000 nM in [1] and 100 nM in series [4]. The inhibition at 1.5 h, 1 µM in [2] was > 50%. Moreover, in series [3], the inhibition was > 50%. The Ratio Ki in [5] was > 100. In [8], the half-inhibitory concentration (IC50) at 72 h is > 10000 nM.

Turning to `COc1ccc(C(=O)n2c(C(C)(C)C)nc3ccccc32)cc1`, the half-maximal inhibitory concentration (IC50) in [1] was > 10000 nM; in [4], 2400 nM; in series [6], > 10000 nM; in [7], 20 nM; in series [9] it was 55 nM; in series [10] it was > 10000 nM. In addition, the Ki in series [1] was > 10000 nM; in series [4], 600 nM. The inhibition at 1.5 h, 1 µM in [2] is > 50%. Further, in [3], the inhibition was > 50%. The Ratio Ki in [5] is > 16.7. Moreover, the IC50 at 72 h in series [8] was > 10000 nM.

Turning to `CCCc1sc2ccccc2c1C(=O)c1cccc2ccccc12`, the IC50 in series [1] was 1000 nM; in [4] it was 4300 nM; in series [6], > 10000 nM; in [7], > 10000 nM; in series [9], 130 nM; in [10] it was > 10000 nM. The inhibition constant Ki in series [1] stood at 600 nM; in series [4] it was 1000 nM. Besides, the inhibition at 1.5 h, 1 µM in series [2] is > 50%. Further, the inhibition in series [3] was > 50%. In series [5], the Ratio Ki is 0.6. In addition, in series [8], the half-inhibitory concentration (IC50) at 72 h is > 10000 nM.

Regarding `COc1ccc(C(=O)n2c(C3CCC3)nc3ccccc32)cc1`, the IC50 in [1] is > 10000 nM; in series [4], 3600 nM; in series [6] it was > 10000 nM; in series [7], > 10000 nM; in series [9] it was 47 nM; in [10], > 10000 nM. In addition, the values for the inhibitory constant (Ki) in [1] and in [4] were > 10000 nM and 900 nM, respectively. Besides, the inhibition at 1.5 h, 1 µM in series [2] was > 50%. Moreover, the inhibition in series [3] was > 50%. Also, in series [5], the Ratio Ki is > 11. Also, in series [8], the IC50 at 72 h is > 10000 nM.

Turning to `O=C(c1cccc2ccccc12)n1c(C2CCC2)nc2ccccc21`, the IC50 in series [1] was 9700 nM; in [4] it was 5500 nM; in series [6], > 10000 nM; in [7], > 10000 nM; in [9], 180 nM; in series [10], > 10000 nM. Moreover, the Ki in series [1] amounted to 5800 nM; in series [4], 1400 nM. Moreover, the inhibition at 1.5 h, 1 µM in [2] was > 50%. The inhibition in series [3] is > 50%. For the same compound, the Ratio Ki in series [5] was determined as 4.14. Further, the concentration for half-maximal inhibition (IC50) at 72 h in series [8] is > 10000 nM.

As for `COc1ccc(C(=O)n2c(C3CCCCC3)nc3ccccc32)cc1`, the IC50 is > 10000 nM in [1]; 2800 nM in series [4]; > 10000 nM in [6]; > 10000 nM in [7]; 85 nM in series [9]; > 10000 nM in series [10]. The Ki in [1] was > 10000 nM; in series [4] it was 700 nM. For the same compound, the inhibition at 1.5 h, 1 µM in series [2] was > 50%. In series [3], the inhibition was > 50%. In addition, the Ratio Ki in series [5] is > 14. The IC50 at 72 h in [8] is 1640 nM.

As for `CC(C)Cc1sc2ccccc2c1C(=O)c1cccc2ccccc12`, the half-maximal inhibitory concentration (IC50) in [1] was 1200 nM; in [4], 2000 nM; in series [6], > 10000 nM; in series [7] it was > 10000 nM; in [9], 72 nM; in series [10], > 10000 nM. Also, the results for the Ki in series [1] and in [4] were 700 nM and 500 nM, respectively. Further, the inhibition at 1.5 h, 1 µM in series [2] is > 50%. The inhibition in [3] was > 50%. Besides, in series [5], the Ratio Ki was determined as 1.4. For the same compound, the IC50 at 72 h in series [8] is > 10000 nM.

Consider `COc1ccc(C(=O)n2c(C)nc3ccccc32)cc1`, for which the half-maximal inhibitory concentration (IC50) was > 10000 nM in series [1]; > 10000 nM in [4]; > 10000 nM in [6]; 10 nM in series [7]; 57 nM in series [9]; > 10000 nM in series [10]. Further, the Ki in series [1] and in series [4] was > 10000 nM in each case. The inhibition at 1.5 h, 1 µM in series [2] was > 50%. In series [3], the inhibition was > 50%. In addition, in [8], the concentration for half-maximal inhibition (IC50) at 72 h worked out at 1230 nM.

Take `COc1cc([C@@H]2c3cc4c(cc3[C@@H](O[C@@H]3O[C@@H]5CO[C@@H](C)O[C@H]5[C@H](O)[C@H]3O)[C@H]3COC(=O)[C@H]23)OCO4)cc(OC)c1O` [ETOPOSIDE]: the 50% inhibitory concentration (IC50) was determined as 8200 nM in series [6], 2800 nM in series [7], 2100 nM in [9] and 9500 nM in series [10]. The IC50 at 72 h in series [8] stood at 1500 nM.

As to `Cc1c(C(=O)c2cccc3ccccc23)c2cccc3c2n1[C@H](CN1CCOCC1)CO3` [WIN-552122], the IC50 was 980 nM in series [6], 920 nM in series [7], 7 nM in series [9] and 3800 nM in [10]. The IC50 at 72 h in series [8] is 310 nM.

`Cc1nc2ccccc2n1C(=O)c1cccc2ccccc12`: the half-maximal inhibitory concentration (IC50) was > 10000 nM in series [1]; > 10000 nM in series [4]; > 10000 nM in [6]; > 10000 nM in series [7]; 93 nM in series [9]; > 10000 nM in series [10]. The Ki in series [1] and in series [4] was > 10000 nM each time. For the same compound, the inhibition at 1.5 h, 1 µM in [2] was > 50%. The inhibition in series [3] was > 50%. Moreover, the half-maximal inhibitory concentration (IC50) at 72 h in [8] was > 10000 nM.

With `COc1ccc(C(=O)n2c(CC(C)C)nc3ccccc32)cc1`, the half-maximal inhibitory concentration (IC50) was > 10000 nM in series [1]; > 10000 nM in series [4]; > 10000 nM in series [6]; 3560 nM in series [7]; 34 nM in series [9]; > 10000 nM in [10]. The Ki in series [1] and in series [4] was > 10000 nM in each case. Moreover, the inhibition at 1.5 h, 1 µM in series [2] was > 50%. For the same compound, the inhibition in series [3] was > 50%. The IC50 at 72 h in series [8] is > 10000 nM.

For `CCCc1nc2ccccc2n1C(=O)c1cccc2ccccc12`, the IC50 in series [1] is > 10000 nM; in series [4], > 10000 nM; in [6] it was > 10000 nM; in [7], 2400 nM; in series [9], 100 nM; in [10], > 10000 nM. The inhibition constant Ki in series [1] and in series [4] was > 10000 nM throughout. In addition, the inhibition at 1.5 h, 1 µM in [2] is > 50%. Further, in series [3], the inhibition is > 50%. In [8], the 50% inhibitory concentration (IC50) at 72 h is > 10000 nM.
